From PubChem BioAssay
In the library only some 4% were active in any assay of this set; here they are far more common.
XBP1 UPR activ: adaptive UPR (XBP1) activation; CHO-XBP1 luciferase reporter, IRE1-XBP1 UPR activation, luminescence; percent of tunicamycin response, DMSO as zero; activation, % at 20 µM; hit rate 0.33% among 330,000;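 active means versus positive control, 20 µM dose yields 30% or more activation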;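 further: 100% = tunicamycin at 10 µg/mL and 0% = DMSO only wells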
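Material: CHO cell line with stable XBP1 luciferase reporter; buffer or medium: F12 medium containing 10% fetal bovine serum; compound: single point, 20 µM final compound, 1% DMSO; incubation: 6 h treatment, 37 °C; measured by: glow luminescence from Steady-Glo reagent; evaluation: activation, % of tunicamycin; control set: tunicamycin high, DMSO low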
Granule exo inh: blocks lytic granule exocytosis; TALL-104 LAMP-1 surface exposure, flow cytometry; cells stimulated with thapsigargin and PMA; inhibition, % at 10 µM; hit rate 0.66% among 360,000; AID 651702;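 active means inhibition above about 55%, limit read from the data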
ABHD5 PLIN5 PPI: blocks binding of human ABHD5 to perilipin-5; Q00G26+Q8WTS1; Split G. princeps luciferase complementation, luminescence, 4 h; inhibition, % at 4 µM; hit rate 0.78% among 360,000;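 active means inhibition above the mean inhibition across every tested compound plus 3 SD, cut at about 22% in these data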;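 further: 0% = DMSO only wells and the 100% control is not disclosed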
Mdm2-MdmX inh: inhibitors of human Mdm2/MdmX interaction; hit rate 3% among 330,000; O15151+Q00987; inhibition, % at 8 µM; SaOS-2 split-luciferase Mdm2/MdmX complementation, luminescence; AID 485346;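 active means inhibition of at least 50% at 8 µM in the primary screen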
Target sequence (O15151 whole entry, looked up): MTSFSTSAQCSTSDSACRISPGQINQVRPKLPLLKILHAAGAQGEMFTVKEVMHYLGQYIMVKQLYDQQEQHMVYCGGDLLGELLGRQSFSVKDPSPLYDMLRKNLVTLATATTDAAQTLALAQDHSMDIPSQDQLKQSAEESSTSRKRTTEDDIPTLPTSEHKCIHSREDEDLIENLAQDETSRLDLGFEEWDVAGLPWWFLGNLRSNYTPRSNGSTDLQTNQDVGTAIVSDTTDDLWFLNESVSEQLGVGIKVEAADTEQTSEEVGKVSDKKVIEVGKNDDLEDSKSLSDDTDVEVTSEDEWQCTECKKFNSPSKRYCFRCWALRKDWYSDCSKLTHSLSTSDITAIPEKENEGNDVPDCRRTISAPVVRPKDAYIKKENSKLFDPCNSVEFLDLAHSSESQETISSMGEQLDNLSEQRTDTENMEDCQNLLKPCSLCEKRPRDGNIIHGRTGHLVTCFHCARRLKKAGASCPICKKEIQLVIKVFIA
Target sequence (Q00987 whole entry, looked up): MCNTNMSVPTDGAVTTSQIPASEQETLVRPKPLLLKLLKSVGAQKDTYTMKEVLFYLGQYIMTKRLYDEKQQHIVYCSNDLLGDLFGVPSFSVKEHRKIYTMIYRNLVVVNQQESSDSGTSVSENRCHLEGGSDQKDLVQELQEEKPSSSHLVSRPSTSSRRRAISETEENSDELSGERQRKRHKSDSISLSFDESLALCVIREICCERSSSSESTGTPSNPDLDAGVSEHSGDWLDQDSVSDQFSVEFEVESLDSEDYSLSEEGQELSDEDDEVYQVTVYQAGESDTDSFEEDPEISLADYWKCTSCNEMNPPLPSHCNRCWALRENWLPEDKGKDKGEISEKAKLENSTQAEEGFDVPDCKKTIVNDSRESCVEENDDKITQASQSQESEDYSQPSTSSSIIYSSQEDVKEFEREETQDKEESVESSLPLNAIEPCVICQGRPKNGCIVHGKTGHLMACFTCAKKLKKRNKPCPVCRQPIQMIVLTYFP
UPR CHOP act: apoptotic UPR (CHOP) activation; CHO-CHOP luciferase reporter, luminescence; percent of tunicamycin response over DMSO baseline; hit rate 0.34% among 330,000; activation, % at 10 µM;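 active means at 10 µM dose, activation of 40% or more, normalized to positive control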;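 further: 100% = tunicamycin at 10 µg/mL and 0% = DMSO alone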
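measured by = luciferase luminescence | assay system = CHO-CHOP cells, stable luciferase reporter of PERK-eIF2a-CHOP signalling | amount = 500 reporter cells seeded per well | timing = 6 h compound exposure at 37 °C after overnight seeding | controls = positive tunicamycin 10 µg/mL, negative DMSO alone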
Mdm2 MdmX conf: confirmation of human Mdm2/MdmX interaction inhibitors | inhibition, % at 8 µM | Mdm2-MdmX binding, luminescent assay | shares compounds with Mdm2-MdmX inh | hit rate 55% among 10,000; in the data active means inhibition above about 40%
Full FLuc ctr: inhibits full-length luciferase, flagging false Mdm2/MdmX hits | shares compounds with Mdm2-MdmX inh | SaOS-2 full-length luciferase counterscreen, luminescence | inhibition, % at 8 µM | hit rate 77% among 6,200 | AID 504607;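 active means mean inhibition at 8 µM reaching about 37%, which flags the compound as non-specific, limit read from the data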;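 further: p53-null SaOS-2 cells with luciferase driven by a doxycycline-inducible promoter; compound on cells about two nights before reading with doxycycline added after day one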
Starred values were filed as active, the others as inactive; / = no result given.

SMILES	XBP1 UPR activ	Granule exo inh	ABHD5 PLIN5 PPI	Mdm2-MdmX inh	UPR CHOP act	Mdm2 MdmX conf	Full FLuc ctr
O=C1C(=Cc2ccncc2)CCCc2ccccc21	/	-12.7	17.8	/	/	/	/
CCCCC(=O)N1CCCC(C(=O)OCC)C1 (configuration not stated)	1.0	0.6	6.7	-30.8	-0.9	/	/
Cc1ccc(C(=O)NCCNc2nc3cc(C)c(C)cc3cc2C)cc1	21.9	-4.7	6.3	65.1*	-1.2	10.4	/
COc1ccc(NC(=O)NNC(=O)c2ccc(-c3ccccc3)cc2)cc1	-2.3	-2.7	-2.9	59.1*	1.4	28.3	/
O=C(Nc1ccc(Cl)cc1)N1CCCN(Cc2ccc(F)cc2)C1	-2.4	5.6	11.3	53.0*	1.2	29.1	/
Cc1nc(NCc2ccco2)c2c3c(sc2n1)CCC3	-0.9	-0.7	5.1	71.7*	-1.4	32.7	/
Cc1ccc(/C=N/NC(=O)c2ccc3c(c2)OCCO3)s1	-1.6	2.6	1.7	16.1	2.4	/	/
CN1/C(=C/c2cccc[n+]2C)Sc2ccccc21	3.9	-6.0	5.4	40.0	0.0	/	/
CCOC(=O)COn1c(=O)c(-c2ccc(OC)c(OC)c2)[n+]([O-])c2ccccc21	-3.5	/	/	92.7*	2.7	29.4	/
O=C(Nc1ccc(S(=O)(=O)N2CCCC2)cc1)c1ccc(CN2CCc3ccccc3C2)cc1	-1.0	3.1	0.2	20.8	6.5	/	/
N#Cc1c(-c2ccccc2)c(C#N)c2nc3ccccc3n2c1N	5.6	-1.2	7.5	54.7*	-0.8	47.9*	48.2*
O=C(NNc1cccc(Cl)n1)c1ccccc1CC[N+](=O)[O-]	-1.9	3.7	-0.4	91.7*	-2.9	-9.3	/
CC1=C(C(=O)N2CCCCCC2)CC(CC(=O)NCc2cccs2)C(=O)N1CCC1=CCCCC1 (configuration not stated)	/	-12.3	-4.3	/	/	/	/
OCCN1CCN(c2ncnc3c2c(-c2ccccc2)cn3-c2ccc(F)cc2)CC1	5.8	15.9	15.7	25.2	-0.1	/	/
Oc1ccc(/C=N/Nc2nc(-c3ccc(Cl)cc3)cc(C(F)(F)F)n2)cc1	3.2	5.9	-10.9	57.0*	5.2	21.7	/
O=C(NC1CCCCC1)c1ccc([N+](=O)[O-])o1	-2.6	-0.8	0.1	29.3	11.2	/	/
COc1cc(/C=N/Nc2snc(SC)c2C#N)cc(OC)c1OC	9.1	45.7	0.0	69.5*	25.7	72.9*	43.3*
COc1ccc(C(=O)NNC(=O)c2cc3ccccc3cc2O)cc1	-4.8	4.3	-0.3	50.4*	-0.6	38.8	/
S=C(Nc1ccc(Cl)cc1)Nc1cccc2cnccc12	1.4	2.4	-25.3	10.9	1.8	/	/
CCCCCCc1cc2cc(S(=O)(=O)c3ccc(F)c(Cl)c3)c(=O)oc2cc1O	2.4	1.6	3.7	98.2*	0.5	92.3*	27.6
COc1cccc(/C=N/NC(=O)CN2CC(c3ccccc3)CC2=O)c1O (configuration not stated)	2.4	-0.3	5.7	52.2*	2.7	30.2	/
CC(=O)c1sc(NC(=O)CCS(=O)(=O)c2ccc(Cl)cc2)nc1C	-4.7	0.7	0.5	50.9*	0.0	51.9*	68.7*
CC(C)(C)C(=O)NC(=S)NNC(=O)c1ccncc1	-2.3	-0.6	-3.7	10.7	-0.9	/	/
COc1ccccc1Nc1ccc(C(=O)O)cc1[N+](=O)[O-]	1.1	-6.1	-2.0	-2.7	1.7	/	/
COc1ccc2c(-c3ccc(S(N)(=O)=O)cc3)c(-c3ccc(S(C)(=O)=O)cc3)sc2c1	-1.9	13.4	-4.2	66.8*	2.6	14.0	/
SMILES	XBP1 UPR activ	Granule exo inh	ABHD5 PLIN5 PPI	Mdm2-MdmX inh	UPR CHOP act	Mdm2 MdmX conf	Full FLuc ctr
Cc1c(C(=O)Nc2cccc(Cl)c2)oc2ccc(S(=O)(=O)N3CCC4(CC3)OCCO4)cc12	0.5	5.2	-7.5	60.5*	5.4	67.0*	32.3
Cc1cc(C(=O)Nc2cnc3ccccc3c2)ccc1[N+](=O)[O-]	4.1	-2.3	-1.6	-65.2	2.1	/	/
C=C1CCC[C@]2(C)C[C@H]3OC(=O)C(CN[C@@H](C)c4ccccc4)[C@H]3CC12 (some centres not stated)	/	21.2	12.9	/	/	/	/
CCOC(=O)c1cnc2ccc(C)cc2c1Sc1ccc(F)cc1	6.9	1.8	0.8	20.6	7.9	/	/
CN(C)CCCNc1c2ccccc2nc2ccccc12	-4.6	-0.3	-3.5	100.3*	-3.0	99.7*	51.5*
CNC[C@H](CC1CCCCC1)NC[C@H](Cc1ccccc1)NCCC12CC3CC(CC(C3)C1)C2	-8.6	-3.5	-7.0	100.3*	17.8	99.7*	52.0*
CC[C@]12c3[nH]c4ccc(Cl)cc4c3CCN1C(=O)[C@@H](CC(=O)NC(C)(C)C)C[C@@H]2C(=O)N1CCN(C(=O)c2ccco2)CC1	2.7	-2.7	-6.1	45.3	2.3	/	/
CC(C)CCn1c(=O)c2ccccc2n2c(CCC(=O)NC3CCN(Cc4ccccc4)CC3)nnc12	-1.6	-5.4	-3.2	76.6*	-0.4	57.8*	49.0*
O=C(c1cc(-c2ccc(Cl)cc2)n(-c2cc(Cl)ccc2Cl)n1)N1CCOCC1	-2.7	6.2	9.5	0.9	-0.5	/	/
CC1(C)CC(=O)C=C(NCCN2CCN(C(=O)Nc3ccc(Cl)c(Cl)c3)CC2)C1	-2.9	1.9	2.5	-5.8	0.4	/	/
CO/N=C/C(=N\Nc1ccc(C)cc1)C(=O)c1ccc(OC)cc1	7.2	24.8	-6.5	54.7*	0.1	58.4*	64.8*
CCCc1nc(SCC(=O)Nc2ccc(N3CCOCC3)cc2)c2ccccc2n1	0.3	-1.4	-0.5	41.4	1.0	/	/
COc1ccc(-c2cc3c(=O)n(CC(=O)Nc4ccc(Cl)cc4)nc(C)n3n2)cc1	0.7	2.2	-2.6	67.5*	0.7	42.8*	67.0*
CCN1C(=O)CC(c2ccccc2)N(C2CCCC2)c2nc(Nc3ccc(C(=O)NC4CCN(C)CC4)cc3OC)ncc21 (configuration not stated)	4.6	22.0	10.5	98.0*	7.8	46.1*	78.5*
CC1(C)CC2CC(C)(CN2C(=O)c2cccs2)C1 (configuration not stated)	0.8	0.2	-6.8	27.1	0.2	/	/
CCCCn1c(=N)n(CC(=O)c2ccco2)c2ccccc21	4.0	5.1	0.0	-10.7	0.5	/	/
COc1cc(C#Cc2c(-c3cncn3C)n(C)c3ccc(-c4ccc(CN5CCOCC5)cc4)cc23)cc(OC)c1	0.2	20.1	8.5	69.7*	9.2	-6.7	/
